Source: ChEMBL document CHEMBL1154334, “Effect of the structure of adenosine mimic of bisubstrate-analog inhibitors on their activity towards basophilic protein kinases” (Bioorg Med Chem Lett, 2009)

Experiments:
[1] = target: T1, cAMP-dependent protein kinase catalytic subunit alpha (Homo sapiens, UniProt P17612); assay: Inhibition of PKACalpha in presence of […]
[2] = target: RAC-gamma serine/threonine-protein kinase (Homo sapiens, UniProt Q9Y243); assay: Inhibition of PKBgamma in presence of 100 uM ATP
RAC-gamma serine/threonine-protein kinase, sequence (Q9Y243 whole entry): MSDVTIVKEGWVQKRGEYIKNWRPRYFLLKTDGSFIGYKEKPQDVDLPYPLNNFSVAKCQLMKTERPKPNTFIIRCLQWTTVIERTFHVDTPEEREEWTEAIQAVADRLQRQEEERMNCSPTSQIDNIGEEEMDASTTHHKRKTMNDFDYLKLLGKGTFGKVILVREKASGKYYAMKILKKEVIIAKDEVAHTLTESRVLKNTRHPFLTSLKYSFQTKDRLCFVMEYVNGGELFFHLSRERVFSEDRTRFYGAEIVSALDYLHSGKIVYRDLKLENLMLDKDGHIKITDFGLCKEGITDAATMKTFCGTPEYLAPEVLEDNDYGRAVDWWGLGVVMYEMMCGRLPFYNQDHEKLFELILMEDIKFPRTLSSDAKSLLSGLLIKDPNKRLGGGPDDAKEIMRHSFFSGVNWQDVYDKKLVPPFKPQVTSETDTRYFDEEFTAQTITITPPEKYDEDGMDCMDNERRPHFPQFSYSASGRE
Method in brief: (§1)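 Kinetic phosphorylation assays with PKA catalytic subunit (PKAc) or PKB catalytic subunit (PKBc) at fixed ATP. ATP Km values taken as 20 for PKAc and 100 for PKBc.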

[3] = target: Rho-associated protein kinase 2 (Homo sapiens, UniProt O75116); assay: Displacement of ARC583 from ROCK2
Rho-associated protein kinase 2, sequence (O75116 whole entry): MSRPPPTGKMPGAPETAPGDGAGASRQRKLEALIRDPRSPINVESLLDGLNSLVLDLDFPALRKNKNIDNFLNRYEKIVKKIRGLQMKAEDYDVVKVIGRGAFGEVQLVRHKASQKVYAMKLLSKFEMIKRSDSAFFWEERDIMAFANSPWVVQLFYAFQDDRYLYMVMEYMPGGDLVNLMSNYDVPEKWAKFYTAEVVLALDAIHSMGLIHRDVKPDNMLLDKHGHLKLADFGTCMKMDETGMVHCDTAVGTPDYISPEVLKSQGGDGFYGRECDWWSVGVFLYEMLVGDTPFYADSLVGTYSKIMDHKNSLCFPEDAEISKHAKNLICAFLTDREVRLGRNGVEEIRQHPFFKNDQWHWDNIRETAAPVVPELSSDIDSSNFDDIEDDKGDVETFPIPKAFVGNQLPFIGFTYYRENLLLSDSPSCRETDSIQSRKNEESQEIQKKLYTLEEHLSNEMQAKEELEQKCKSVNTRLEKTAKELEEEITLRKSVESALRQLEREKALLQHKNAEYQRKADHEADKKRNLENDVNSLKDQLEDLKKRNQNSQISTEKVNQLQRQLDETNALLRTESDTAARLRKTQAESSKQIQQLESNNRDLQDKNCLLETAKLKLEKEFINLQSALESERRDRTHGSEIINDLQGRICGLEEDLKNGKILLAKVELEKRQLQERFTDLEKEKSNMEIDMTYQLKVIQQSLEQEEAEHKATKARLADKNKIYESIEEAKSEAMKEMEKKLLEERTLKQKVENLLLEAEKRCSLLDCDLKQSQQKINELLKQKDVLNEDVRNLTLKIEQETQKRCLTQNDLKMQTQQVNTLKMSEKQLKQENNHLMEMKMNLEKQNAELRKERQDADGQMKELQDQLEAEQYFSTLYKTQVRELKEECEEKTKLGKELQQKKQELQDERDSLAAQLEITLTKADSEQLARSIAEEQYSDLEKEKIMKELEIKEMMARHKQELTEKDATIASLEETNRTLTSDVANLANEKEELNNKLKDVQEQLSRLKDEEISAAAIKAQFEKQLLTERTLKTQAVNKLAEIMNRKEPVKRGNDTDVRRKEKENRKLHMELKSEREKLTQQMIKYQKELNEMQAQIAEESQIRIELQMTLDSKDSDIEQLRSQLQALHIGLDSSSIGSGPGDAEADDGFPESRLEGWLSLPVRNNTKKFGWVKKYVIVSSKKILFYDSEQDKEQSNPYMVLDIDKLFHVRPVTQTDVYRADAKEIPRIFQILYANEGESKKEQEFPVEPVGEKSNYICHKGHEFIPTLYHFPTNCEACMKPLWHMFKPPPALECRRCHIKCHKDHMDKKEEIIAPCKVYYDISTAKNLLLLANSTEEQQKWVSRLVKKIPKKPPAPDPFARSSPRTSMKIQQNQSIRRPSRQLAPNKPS

[4] = target: T1, cAMP-dependent protein kinase catalytic subunit alpha; assay: Inhibition of PKACalpha in presence of 100 uM ATP; method in brief: as §1

IC50 [1] [µM] | IC50 [2] [µM] | Kd [3] [µM] | IC50 ([4]; read-out: IC50) [µM] | IC50 [4] | SMILES
0.082 | 0.27 | < 0.003 |  |  | N=C(N)NCCC[C@@H](NC(=O)[C@@H](CCCNC(=N)N)NC(=O)CCCCCNC(=O)[C@@H](CCCCN)NC(=O)CCCCCNC(=O)c1ccc(-c2ccnc(N)n2)s1)C(N)=O
 | 0.9 | 0.0038 | 0.39 |  | NCCCC[C@@H](NC(=O)CCCCCNC(=O)c1cccc(-c2ccncc2)c1)C(=O)NCCCCCC(=O)N[C@H](CCCN=C(N)N)C(=O)N[C@H](CCCN=C(N)N)C(N)=O
 | 4.6 | 0.036 | 0.061 |  | NCCCC[C@@H](NC(=O)CCCCCNC(=O)c1cccc(-c2ccnc(N)n2)c1)C(=O)NCCCCCC(=O)N[C@H](CCCN=C(N)N)C(=O)N[C@H](CCCN=C(N)N)C(N)=O
 | 27 | 0.8 |  |  | N=C(N)NCCC[C@@H](NC(=O)[C@@H](CCCNC(=N)N)NC(=O)CCCCCNC(=O)[C@@H](CCCCN)NC(=O)CCCCCNC(=O)c1cn(-c2ncnc3[nH]cnc23)nn1)C(N)=O
0.0049 | 0.042 |  |  |  | NCCCC[C@H](NC(=O)[C@@H](CCCN=C(N)N)NC(=O)[C@@H](CCCN=C(N)N)NC(=O)[C@@H](CCCN=C(N)N)NC(=O)[C@@H](CCCN=C(N)N)NC(=O)[C@@H](CCCN=C(N)N)NC(=O)[C@@H](CCCN=C(N)N)NC(=O)CCCCCNC(=O)[C@@H](CCCCN)NC(=O)CCCCCNC(=O)c1ccc(-c2ccnc(N)n2)s1)C(N)=O
 | > 2000 | 123 |  | Not Active | CC(=O)NCCCCCC(=O)N[C@H](CCCCN)C(=O)NCCCCCC(=O)N[C@H](CCCNC(=N)N)C(=O)N[C@H](CCCNC(=N)N)C(N)=O
